MrgX1 PAM – human MrgX1 positive allosteric modulation, primary screen; Q96LB2; MrgX1-HEK293, Fluo-4 calcium flux, FDSS; active compounds read high; B-score at 10 µM; 310,000 compounds, 0.63% hits;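 active = plate-corrected calcium response at least 3 library SD above typical, normal starting fluorescence, not activating the receptor alone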;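 also: compound read alongside a low EC10 to EC30 dose of BAM8-22 agonist; peak minus trough fluorescence over baseline measured at the second addition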
Target sequence (Q96LB2 whole entry, looked up): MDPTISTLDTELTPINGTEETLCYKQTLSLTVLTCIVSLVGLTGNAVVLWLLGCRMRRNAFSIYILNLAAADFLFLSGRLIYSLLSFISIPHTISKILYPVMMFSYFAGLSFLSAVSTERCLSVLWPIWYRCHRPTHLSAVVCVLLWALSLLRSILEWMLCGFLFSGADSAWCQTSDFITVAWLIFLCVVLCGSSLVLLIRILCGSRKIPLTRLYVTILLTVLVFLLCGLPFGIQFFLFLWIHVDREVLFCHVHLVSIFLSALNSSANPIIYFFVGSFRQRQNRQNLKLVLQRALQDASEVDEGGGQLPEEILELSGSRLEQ
MrgX1 ag – agonists of human MrgX1 receptor. MrgX1-HEK293 cells, Fluo-4 calcium fluorescence, agonist mode; active compounds read high. B-score at 10 µM. 310,000 compounds, 0.44% hits. AID 588627;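 active = calcium response B-score plate-corrected fluorescence ratio at least 3 library SD, with starting fluorescence B-score inside 5 SD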
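System: HEK293 cells stably expressing human MrgX1 receptor; Dosing: test compound in the initial addition of three; Schedule: overnight plating, then 30 min 37 °C plus 30 min room-temperature dye loading; Detection: kinetic calcium dye fluorescence, Fluo-4 NW; Controls: per-plate positive and negative controls for Z′ factor.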
RGS4 act – RGS4 potentiation or activation. HEK293 M3R/inducible RGS4, carbachol calcium flux Fluo4; active compounds read low. B-score at 10 µM. 310,000 compounds, 0.92% hits. AID 463111;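 active = B-score of the integrated calcium signal more than 4 SD below the library mean, with starting fluorescence not abnormally high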;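 also: negative B-score means reduced calcium response which marks RGS4 activation or potentiation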
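Detection: kinetic calcium fluorescence imaging with Fluo4-AM dye, 2 µM / Material: HEK293 cells with stable M3R and inducible RGS4 / Schedule: recording 10 s baseline at 1 Hz, 100 s post-agonist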
RGS4 inh – inhibitors of human RGS4. P49798. 310,000 compounds, 0.45% hits. HEK293 M3R/RGS4 inducible, Fluo-4 calcium flux; active compounds read high; triggered by carbachol at its EC20. B-score at 10 µM;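 active = B-score, a plate-corrected calcium signal, over three deviations above library mean, with baseline fluorescence within five deviations of library mean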;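 also: RGS4 expression induced by doxycycline in cells with stable M3 receptor; B-score is computed from the integrated fluorescence ratio over baseline after carbachol; higher B-score means a larger calcium signal and so more RGS4 inhibition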
MrgX1 antagonist – human MrgX1 receptor antagonism, primary screen; 310,000 compounds, 1.3% hits; AID 588676; B-score at 10 µM; Q96LB2; MRGX1-HEK293 calcium flux, Fluo-4, BAM8-22 antagonism; active compounds read low;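 active = calcium-response B-score plate-corrected more than 3 library SD below zero, starting fluorescence within 5 deviations, no agonist response on first addition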;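 also: peak minus trough fluorescence over baseline after final BAM8-22 challenge near maximal dose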
* = called active by the depositor. Only some compounds are listed: those with a hit (about 3.5% of all), similar ones and a draw of the others.

How did CCN1C(=O)/C(=C/N2CCc3ccccc32)SC1=S do in these assays?
MrgX1 PAM: inactive; MrgX1 ag: 34*; RGS4 act: inactive; RGS4 inh: inactive; MrgX1 antagonist: inactive

What do the screens show for `COCC(=O)n1nc(-c2ccccc2)nc1NCc1ccc(N(C)C)cc1`?
MrgX1 PAM: inactive; MrgX1 ag: inactive; RGS4 act: inactive; RGS4 inh: inactive; MrgX1 antagonist: inactive

How did COc1ccc(Cl)cc1-n1c(C)cc(C=O)c1C do in these assays?
MrgX1 PAM: 7.8*; MrgX1 ag: inactive; RGS4 act: inactive; RGS4 inh: inactive; MrgX1 antagonist: inactive

How did Clc1cc(CSc2ccccc2)nc(-c2ccccc2)n1 do in these assays?
MrgX1 PAM: inactive; MrgX1 ag: inactive; RGS4 act: inactive; RGS4 inh: inactive; MrgX1 antagonist: inactive

What do the screens show for `Clc1ccccc1C1=CC(c2ccco2)n2ncnc2N1` (centres undefined)?
MrgX1 PAM: inactive; MrgX1 ag: 29*; RGS4 act: inactive; RGS4 inh: inactive; MrgX1 antagonist: inactive

What do the screens show for `O=C1CC(c2ccc(F)cc2)CC(O)=C1C=NCCN1CCN(C(=O)Nc2ccccc2)CC1` (centres undefined)?
MrgX1 PAM: inactive; MrgX1 ag: inactive; RGS4 act: inactive; RGS4 inh: inactive; MrgX1 antagonist: inactive

Results for CCN(CC)CCN1C(=O)c2oc3ccccc3c(=O)c2C1c1ccccc1 (centres undefined) ?
MrgX1 PAM: inactive; MrgX1 ag: inactive; RGS4 act: inactive; RGS4 inh: inactive; MrgX1 antagonist: -6*

How did COCCCn1c(=O)c2ccccc2n(CC(=O)N2CCCc3ccccc32)c1=O do in these assays?
MrgX1 PAM: inactive; MrgX1 ag: inactive; RGS4 act: inactive; RGS4 inh: inactive; MrgX1 antagonist: inactive

Results for CN1CCc2nc3ccc(Cl)cc3c(-c3ccccc3Cl)c2C1 ?
MrgX1 PAM: inactive; MrgX1 ag: inactive; RGS4 act: -8.6*; RGS4 inh: inactive; MrgX1 antagonist: inactive

How did C/C(=N/Nc1nc(C)c(C)s1)c1cccc([N+](=O)[O-])c1 do in these assays?
MrgX1 PAM: inactive; MrgX1 ag: inactive; RGS4 act: inactive; RGS4 inh: inactive; MrgX1 antagonist: inactive

What do the screens show for `COc1ccc(C(C)NC(=S)NCc2ccc(F)cc2)cc1` (centres undefined)?
MrgX1 PAM: inactive; MrgX1 ag: inactive; RGS4 act: inactive; RGS4 inh: inactive; MrgX1 antagonist: inactive

How did S=C(Nc1cccc(Cl)c1)Nc1ccccc1Oc1ccccc1 do in these assays?
MrgX1 PAM: inactive; MrgX1 ag: inactive; RGS4 act: inactive; RGS4 inh: inactive; MrgX1 antagonist: -5.8*

How did COc1ccc(-c2csc(NC(=O)CSc3n[nH]c(C)n3)n2)cc1 do in these assays?
MrgX1 PAM: 6.9*; MrgX1 ag: inactive; RGS4 act: inactive; RGS4 inh: inactive; MrgX1 antagonist: inactive

What do the screens show for `Cc1cc(SCC(=O)OC(C)C(=O)N(C)c2ccccc2)nc2ccccc12` (centres undefined)?
MrgX1 PAM: inactive; MrgX1 ag: inactive; RGS4 act: inactive; RGS4 inh: inactive; MrgX1 antagonist: inactive

What do the screens show for `O=C(O)c1cccc(S(=O)(=O)N2CCC(n3nnc4cc(C(F)(F)F)ccc43)CC2)c1`?
MrgX1 PAM: inactive; MrgX1 ag: inactive; RGS4 act: inactive; RGS4 inh: inactive; MrgX1 antagonist: inactive

How did CC1C2CC(C/C2=N/NC(=O)c2cccs2)C1(C)C (centres undefined) do in these assays?
MrgX1 PAM: 8.7*; MrgX1 ag: inactive; RGS4 act: inactive; RGS4 inh: inactive; MrgX1 antagonist: inactive

How did CCCOC(=O)c1c(NC(=O)/C=C/c2cnn(C)c2C)sc(C(=O)OCC)c1C do in these assays?
MrgX1 PAM: inactive; MrgX1 ag: inactive; RGS4 act: inactive; RGS4 inh: inactive; MrgX1 antagonist: -4.6*

How did Cc1cc(C(=O)CSc2nncs2)c(C)n1-c1c(C)n(C)n(-c2ccccc2)c1=O do in these assays?
MrgX1 PAM: inactive; MrgX1 ag: inactive; RGS4 act: -9.4*; RGS4 inh: inactive; MrgX1 antagonist: inactive
